Bioassay records deposited in PubChem by several laboratories.
Compounds with a hit are over-represented: about 1.1% of the library has one in this group of screens.
hK5 inh: blocks human kallikrein 5 protease activity. Q9Y337. recombinant hK5, fluorogenic AMC substrate cleavage. inhibition, % at 5 µM. actives 0.59% (n = 210,000). AID 873;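 active means inhibition of 40% or more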;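 further: 0% = enzyme controls without compound and 100% = no-enzyme blanks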
FXIIa inh 1536: blocks human coagulation factor XIIa protease activity | inhibition, % at 5 µM | purified FXIIa, Boc-QGR-AMC fluorogenic substrate, 2 h | actives 0.3% (n = 220,000); in the data active means inhibition above about 40%;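 further: 0% = enzyme with no compound and 100% = blank without enzyme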
Furin inh: human furin inhibition. purified furin, fluorogenic substrate cleavage. actives 0.061% (n = 220,000). inhibition, % at 20 µM or 30 µM. P09958; in the data active means inhibition above about 25%
thrombin 1536: blocks human thrombin protease activity; P00734; actives 0.26% (n = 220,000); inhibition, % at 5 µM; AID 1046; alpha-thrombin, Boc-VPR-AMC fluorogenic substrate cleavage;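 active means inhibition at or above 40%; inactive means inhibition below 40%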;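 further: 0% = enzyme with no compound and 100% = wells without enzyme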
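Test system: human alpha-thrombin protein / Dosing: one concentration per compound, 5 µM, with 0.2% DMSO / Medium: pH 7.5 Tris-saline with Tween 20 / Benchmarks: no-compound enzyme wells and no-enzyme blanks / Read-out basis: percent inhibition of thrombin substrate cleavage / Timing: reaction at room temperature / Measured by: fluorescence, ex 355 nm, em 460 nm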
FXIa inh: inhibitors of human coagulation factor XIa; purified FXIa, Boc-Glu-Ala-Arg-AMC fluorogenic substrate; inhibition, % at 5 µM; actives 0.14% (n = 220,000); AID 798;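 active means inhibition of at least 40%; inactive means inhibition below 40%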;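 further: fluorescence of freed AMC excited at 355 nm; 0% = enzyme without compound and 100% = no enzyme blank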
Target sequence (P03951 19-387 limits assumed): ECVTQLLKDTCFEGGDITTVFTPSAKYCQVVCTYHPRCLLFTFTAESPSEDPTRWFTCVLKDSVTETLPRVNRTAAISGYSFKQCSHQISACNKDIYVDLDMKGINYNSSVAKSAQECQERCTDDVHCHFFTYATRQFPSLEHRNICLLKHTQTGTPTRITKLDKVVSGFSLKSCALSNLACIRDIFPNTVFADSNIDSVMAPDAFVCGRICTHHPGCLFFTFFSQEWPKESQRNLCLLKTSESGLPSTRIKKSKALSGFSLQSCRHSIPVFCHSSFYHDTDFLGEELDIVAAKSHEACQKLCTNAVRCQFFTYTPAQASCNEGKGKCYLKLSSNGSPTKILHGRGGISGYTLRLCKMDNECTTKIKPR
Target sequence (P03951 388-625 limits assumed): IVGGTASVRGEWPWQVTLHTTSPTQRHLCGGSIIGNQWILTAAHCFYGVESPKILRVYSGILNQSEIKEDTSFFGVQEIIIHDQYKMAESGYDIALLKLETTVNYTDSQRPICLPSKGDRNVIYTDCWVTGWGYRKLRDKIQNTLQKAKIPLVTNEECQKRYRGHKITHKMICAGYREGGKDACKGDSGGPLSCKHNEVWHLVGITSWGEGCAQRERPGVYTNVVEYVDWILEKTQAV
The depositor's hits bear a star; . = no result given.

SMILES	hK5 inh	FXIIa inh 1536	Furin inh	thrombin 1536	FXIa inh
Cc1cccc(/C=C2/S/C(=N/N=C3\CC4CCC3(C)C4(C)C)NC2=O)c1 (stereo unspecified)	1	23	31*	4	7
Cc1cc(C)c(C)c(C(=O)c2ccccc2C(=O)O)c1C	0	10	-21	-4	-1
COc1cc(C(=O)N/N=C/c2ccc(OC)c(CN3CCN(c4ccc(F)cc4)CC3)c2)ccc1O	.	3	-23	-2	-1
O=C(NC1CC1)c1ccc2c(c1)C1C3CCC(C3)C1C(c1ccccc1)N2 (stereo unspecified)	-13	8	-8	0	6
O=C(Nc1cccc(F)c1)C1CC(=O)N(c2ccc(Br)cc2)C1 (stereo unspecified)	79*	24	-7	13	15
N#C/C(=C(/O)c1ccc(F)cc1)c1nc2ccccc2s1	7	12	-32	-8	9
O=C(CN1CCCN(Cc2ccc(F)cc2Cl)C1=O)NC1CCCCCCC1	104*	24	-21	12	7
Cc1cc(OCCCCn2ccnc2)cc(C)c1Cl	-12	3	-28	3	11
COC(=O)CN1C(=O)C(O)(CC(=O)c2cccc(Br)c2)c2ccccc21 (stereo unspecified)	-8	14	-21	-1	4
Cc1[nH]c(=O)[nH]c(=O)c1/C=N/NC(=O)[C@H](C)N	52*	40	-6	25	18
Cc1ccc(NC(=S)Nc2ccc3cn[nH]c3c2)cc1C	12	1	-5	18	-6
COc1ccc(Oc2cnn(-c3ccccc3)c(=O)c2Br)cc1	1	6	-25	0	-1
CCOC(=O)c1c(/N=C/C2=C(O)CC(C)(C)CC2=O)sc2c1CCCC2	-1	5	-6	4	-1
COC(=O)c1cc(NC(=O)c2ccoc2C)cc(C(=O)OC)c1	40*	5	-24	1	2
COc1ccc(C2CC(c3ccccc3)=NN2C(=O)CN2CCN(Cc3ccccc3)CC2)cc1 (stereo unspecified)	29	27	-10	85*	32
Nn1cc(-c2ccccc2)nc1SCC(=O)Nc1ccc(S(N)(=O)=O)cc1	-2	0	-12	-13	-4
Cc1sc(NC(=O)c2ccco2)c(CN2CCN(c3ccc(F)cc3)CC2)c1C	-16	57*	-21	2	30
CCOc1ccc(OCC)c(NC(=O)C2CCCN(S(=O)(=O)c3c(C)n[nH]c3C)C2)c1 (stereo unspecified)	-1	11	-37	1	4
O=c1[nH]c2cc3c(cc2cc1CN(Cc1nnnn1CC1CCCO1)C1CCCCC1)OCO3 (stereo unspecified)	54*	-11	-70	3	-5
CN(CCC#N)CC(=O)Nc1ccc(S(N)(=O)=O)cc1	-4	.	-23	-8	-5
O=C(NNc1cc(Cl)ccc1Cl)c1c(F)cccc1Cl	35	42*	-8	8	32
O=C(CN1CCN(Cc2ccccc2F)C1=O)NC1CCCC1	1	8	-22	2	-5
CCOC(=O)c1c(C)nc2sc3c(=O)n(-c4ccc(OC)cc4)nnc3c2c1-c1ccc(OC)cc1	45*	24	-18	3	20
COc1ccccc1N1CCN(C(=O)CNC(=O)c2cn(-c3ccccc3OC)c(=O)c3ccccc23)CC1	2	9	-33	101*	-1
CC(C)N(Cc1ccccc1)C(=S)NC1CCCCC1	21	102*	-2	3	42*
SMILES	hK5 inh	FXIIa inh 1536	Furin inh	thrombin 1536	FXIa inh
CC(C)CC(NC(=O)c1ccccc1)C(=O)OCC(=O)Nc1ccc(S(N)(=O)=O)cc1 (stereo unspecified)	-2	4	-20	-6	-2
C=C(C)CC1N(c2cccc(OC)c2)C(=O)C2C(C(=O)O)C3C=CC21O3 (stereo unspecified)	45*	-4	-10	-4	-8
C/C(=N\NC(=S)NCc1ccccc1)c1ccccc1	-6	14	-20	1	9
O=C(CSc1nnc(Cn2nnc(-c3ccccc3)n2)n1-c1ccccc1)Nc1ccc(F)cc1	85*	6	-21	69*	9
O=C(NN=C1CCCCCC1)c1cn(-c2ccccc2)nc1-c1ccccc1	28	16	-23	100*	14
CN(c1ccccc1)S(=O)(=O)c1ccc(NC(=S)NC(=O)c2ccccc2)cc1	-12	95*	-16	-4	4
O=C(NCCc1ccccn1)C(F)(F)C(F)(F)C(F)(F)C(F)(F)C(F)(F)C(F)F	-10	7	-17	1	7
CCOC(=O)c1c(C)nc2sc3c(=O)n(-c4ccc(C(C)=O)cc4)cnc3c2c1-c1ccc(OC)cc1	-24	5	-13	17	0
